Assay results from ChEMBL document CHEMBL1126049, “Bioreductive fluorescent markers for hypoxic cells: a study of 2-nitroimidazoles with 1-substituents containing fluorescent, bridgehead-nitrogen, bicyclic systems” (J Med Chem, 1992).

How the values were obtained:
Format in all cases: cell-based
Details in all cases: Cricetulus griseus
V79-379A [1] = assay: Cytofluorimetric analysis of V79 379A chinese hamster cells incubated under hypoxic conditions with the compound (10e-4 M)
Procedure, shortened: (§1)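 V79 379A Chinese hamster cells grown as exponential suspension cultures in Eagle's MEM (Earle's salts, suspension-modified) with 7.5% foetal calf serum. Cells incubated with drug at 37 °C under oxic (air + 5% CO2) or hypoxic (nitrogen + 5% CO2) gassing. Flow cytometry used 365 nm laser excitation at 100-200 mW. Emission collected >390 nm, or >410 nm for some compounds. Data gated on forward scatter and fluorescence to exclude debris. Mean fluorescence in arbitrary units, normalized for PMT gain and laser power.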

V79-379A [2] = assay: Cytofluorimetric analysis of V79 379A chinese hamster cells incubated under oxic conditions with the compound (10e-4 M); procedure, shortened: as §1
V79-379A [3] = assay: Maximum accumulation of fluorescent metabolites in V79 379A chinese hamster cells after incubation with the compound (10e-4) at tmax; procedure, shortened: as §1

Cc1c(C)n2c(CN(C)CC(O)Cn3ccnc3[N+](=O)[O-])c(C)c(=O)n2c1=O (centres undefined)
Fluorescence (V79-379A [1]): 55 AU
Fluorescence (V79-379A [2]): 43 AU
Tmax (V79-379A [3]): 15 h

CCOC(=O)c1c(C)c(CN(C)CCCn2ccnc2[N+](=O)[O-])c2ccccn12
Fluorescence (V79-379A [1]): 765 AU
Fluorescence (V79-379A [2]): 258 AU
Tmax (V79-379A [3]): 6 h

O=c1c(NCC(O)Cn2ccnc2[N+](=O)[O-])cnc2ccccn12 (centres undefined)
Fluorescence (V79-379A [1]): 1750 AU
Fluorescence (V79-379A [2]): 603 AU
Tmax (V79-379A [3]): 6 h

CCOC(=O)c1c(C(=O)NCCN(CCO)CC(O)Cn2ccnc2[N+](=O)[O-])cn2ccccc12 (centres undefined)
Fluorescence (V79-379A [1]): 1140 AU
Fluorescence (V79-379A [2]): 66 AU
Tmax (V79-379A [3]): 6 h

N#Cc1c(C(=O)NCCN(CCO)CC(O)Cn2ccnc2[N+](=O)[O-])cn2ccccc12 (centres undefined)
Fluorescence (V79-379A [1]): 81 AU
Fluorescence (V79-379A [2]): 27 AU
Tmax (V79-379A [3]): 6 h

O=[N+]([O-])c1nccn1CC(O)CNc1ccc(-c2cc3ccccn3c2)cc1 (centres undefined)
Fluorescence (V79-379A [1]): 169 AU
Fluorescence (V79-379A [2]): 107 AU
Tmax (V79-379A [3]): 6 h

O=[N+]([O-])c1nccn1CC(O)CNc1ccc(-c2cn3ccccc3n2)cc1 (centres undefined)
Fluorescence (V79-379A [1]): 1570 AU
Fluorescence (V79-379A [2]): 417 AU
Tmax (V79-379A [3]): 6 h

Cc1c(C)n2c(CNCC(O)Cn3ccnc3[N+](=O)[O-])c(C)c(=O)n2c1=O (centres undefined)
Fluorescence (V79-379A [1]): 89 AU
Fluorescence (V79-379A [2]): 33 AU
Tmax (V79-379A [3]): 15 h
